Compound activity as filed in PubChem.
A selection: hits, their analogues and other compounds. The true share with any hit is near 1.7%.
Rpn11 inh: inhibitors of human proteasome Rpn11; AID 588493; human 26S proteasome, Ub4-pepOG fluorescence polarization; 20S core pre-blocked with epoxomicin; 360,000 tested, 0.59% active; inhibition, % at 20 µM;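 active = inhibition at 20 µM, scaled to each plate's controls, above about 33%, limit read from the data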
PLC-gamma1 inh: blocks human PLC-gamma1 enzyme activity; purified PLC-gamma1, fluorogenic substrate, fluorescence; inhibition, % at 12.2 µM; 370,000 tested, 0.84% active; AID 720700; in the data active = inhibition above about 9.5%
UCH37 inh: human UCH37 deubiquitinating enzyme inhibition; purified proteasome/UCH37, Ub-AMC cleavage fluorescence; Q9Y5K5; AID 588478; 330,000 tested, 0.33% active; inhibition, % (no concentration beside the values);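 active = mean inhibition over replicate wells above about 20%, limit read from the data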;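 note: 0% = compound-free wells with enzyme and 100% = wells lacking proteasome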
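Signal – fluorescence, ex 355 nm, em 460 nm · System – Proteasome-bound UCH37 · Input – 0.15 nM proteasome as dispensed · Timing – 30 min preincubation with enzyme, 25 min cleavage at room temperature · Read-out basis – percent inhibition of cleavage signal versus uninhibited and no-proteasome wells · Medium – Tris-HCl pH 7.4 with ATP-MgCl2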
PLC-beta3 inh: inhibitors of human phospholipase C beta3 | Purified PLC-beta3, fluorogenic substrate, fluorescence | Q01970 | 370,000 tested, 0.18% active | AID 720704 | inhibition, % at 12.2 µM;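 note: 0% = median of compound wells on plate and 100% = full blocker control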
PLCg1 ctr: counter-screen for PLC-beta3 inhibitors: inhibitors of human PLC-gamma1; shares compounds with PLC-gamma1 inh; purified PLC-gamma1, fluorogenic substrate, fluorescence; inhibition, % at 12.3 µM; 3,300 tested, 3.1% active; in the data active = inhibition above about 9.5%
PLCb3 confirm: human PLC-beta3 inhibition, confirmation | 3,300 tested, 1% active | AID 743261 | shares compounds with PLC-gamma1 inh | purified PLC-beta3, fluorogenic substrate fluorescence | inhibition, % at 12.3 µM
* marks the source's active call; other numbers are inactive results; · = not tested or not shown. Cut-off read from the data, not from the text of the source, unless noted: active = inhibition above about 11%; inactive = the rest.

SMILES	Rpn11 inh	PLC-gamma1 inh	UCH37 inh	PLC-beta3 inh	PLCg1 ctr	PLCb3 confirm
COc1cccc(C=NNc2snc(SC)c2C#N)c1O	·	·	-2	·	·	·
CCN(CC)C(=O)[C@H]1C[C@H](CC(=O)NCCN2CCOCC2)C(=O)N2CCc3c([nH]c4ccc(Cl)cc34)[C@]12C	7	1	3	0	·	·
CC(C)OC(=S)NC(=NS(=O)(=O)c1ccccc1)c1ccccc1	·	·	-1	·	·	·
COc1ccc(C(=O)NCC(=O)OCCCOC(=O)CNC(=O)c2ccc(OC)c(OC)c2)cc1OC	-2	12*	1	5	-6	-19
Cc1c(C(=O)NCc2ccccc2)oc2ccc(S(=O)(=O)N3CCC4(CC3)OCCO4)cc12	-19	10*	0	1	-7	-2
Cc1c(Br)c(O)c(Br)c2sc(=O)oc12	-2	9.9*	1	-10	-29	-35
Cc1cc(C(C)(C)C)ccc1OCCCCN1CCCC1	-2	-1	3	2	·	·
Cc1ccc(C(NC(=O)N2CC(C)OC(C)C2)C(Cl)Cl)cc1F (stereo not drawn)	-5	7	6	13*	-1	4
COc1cccc(CNC(=O)C2CCN(Cc3cnn(-c4ccccc4)c3-n3cccc3)CC2)c1	-2	9.7*	3	5	2	-1
CC1=NN(c2ccc(C)cc2C)C(=O)C1C(c1ccccc1O)C1C(=O)N(c2ccc(C)cc2C)N=C1C (stereo not drawn)	1	13*	8	6	-7	-4
COc1ccc(N(C(C)C(=O)NN=C(C)C(C)(C)C)S(C)(=O)=O)cc1 (stereo not drawn)	·	·	1	·	·	·
Cc1cccc(N2C(=O)c3cccc4cccc(c34)C2=O)c1	4	-8	4	-13	·	·
CCC(=O)N1CCc2cc(S(=O)(=O)CCC(=O)NCCc3ccc(S(N)(=O)=O)cc3)ccc21	0	10*	2	-2	-1	-2
Cc1cc(OCCCC(=O)NCCc2ccccn2)ccc1Cl	6	9.5*	-1	-6	-2	-2
COc1ccc(C(=O)N2CCC(C(=O)Nc3ccc4c(c3)OCCO4)CC2)cc1	0	9	1	12*	-8	-2
CC(=NNc1nc(N)cc(Cl)n1)c1cccc(N)c1	·	·	5	·	·	·
CSc1nc(=O)n(CCC#N)nc1SC	0	1	·	12*	1	4
O=[N+]([O-])c1cc(C(F)(F)F)ccc1NCCCCNS(=O)(=O)c1ccc(Cl)cc1	-2	5	-12	11*	9	5
CCn1cnc2sc(C(=O)O)c(C)c2c1=O	7	-1	4	-1	·	·
CCOc1ccc(CCNC(=O)COC(=O)c2oc3ccccc3c2COC)cc1OCC	-12	14*	1	-5	5	2
CSc1nc(C)c(Cc2ccccc2)c(=O)[nH]1	-1	11*	2	0	-11	-3
O=C1C=C(NCCc2cc(Br)c(O)c(Br)c2)C(=O)c2ncccc21	-29	12*	·	6	7	1
N#CCCn1c(-c2nonc2NC(=O)c2ccccc2Cl)nc2ccccc21	14	-2	-128	0	·	·
O=C(O)c1ccc(Cl)cc1NC(=O)C1CCCO1 (stereo not drawn)	-4	2	0	12*	-6	-6
O=C1c2ccccc2C(=O)N1Cc1nc2ccccc2c(=O)n1CCCn1ccnc1	0	12*	3	7	-10	-1
SMILES	Rpn11 inh	PLC-gamma1 inh	UCH37 inh	PLC-beta3 inh	PLCg1 ctr	PLCb3 confirm
OC(COc1ccc(OCc2ccccc2)cc1)CN1CCOCC1 (stereo not drawn)	-3	9.7*	3	9	-3	2
COc1ccc(Cc2nnc(SCC(=O)Nc3ccc(C)cc3)n(N)c2=O)cc1	2	10*	0	-4	-8	-3
COc1ccc(NCC(=O)NN=Cc2c(C)nn(Cc3ccccc3)c2Cl)cc1	·	·	3	·	·	·
C=C(C)C1CC=C(C)C(=NNC(=O)CNc2ccc(OCC)cc2)C1 (stereo not drawn)	·	·	2	·	·	·
CC(C)(C)C1CCC(C(=O)Nc2ccccc2)CC1 (stereo not drawn)	-6	11*	0	5	6	13*
CCN(CC)CCNC(=O)c1ccc2c(c1NCCO)C(=O)c1ccccc1C2=O	-6	0	9	-9	·	·
COc1ccc(OC)c(NC(=O)COC(=O)Cc2ccc(Br)cc2)c1	3	-1	5	-3	·	·
Cc1ccc(/C=C/C(=O)c2c(C)cc(C)[nH]c2=O)cc1	-3	·	6	·	·	·
O=C(O)c1cccc(NC(=O)c2ccccc2)c1	5	11*	1	8	-2	1
CCCNC(=O)c1cc(C2CCCCN2C(=O)c2ccc3c(c2)CCO3)on1 (stereo not drawn)	-4	48*	·	0	-6	-4
O=[N+]([O-])c1ccc(NN=Cc2c[nH]c3ccccc23)c(S(=O)(=O)Nc2ccc(Cl)cc2)c1	·	·	13	·	·	·
CC(C)C[C@H](NC(=O)c1nc[nH]c1C(=O)N1CCN(C(=O)OC(C)(C)C)CC1)C(=O)OCc1ccccc1	4	10*	-1	5	3	4
CCc1ccc(C=NNC(=O)c2cc(C)on2)s1	·	·	11	·	·	·
CN(Cc1nc2ccccc2[nH]1)C(=O)C1CCC(=O)N(C2CCCC2)C1 (stereo not drawn)	8	9.8*	5	-2	-1	2
Cc1ccc(C=NNC(=O)CNC(=O)c2cccs2)o1	·	·	6	·	·	·
COc1ccc(NC(=S)NC(=O)c2ccc(Br)o2)cc1	-4	2	4	2	·	·
CC(/C=C/c1ccco1)=NNC(=O)CNc1ccccc1C	·	·	5	·	·	·
O=C(c1cc(-c2ccccc2)nn1-c1ccccc1)N1CCN(S(=O)(=O)c2cccc(F)c2)CC1	-1	9.9*	2	-7	-5	0
O=C1CC(NS(=O)(=O)c2ccc([N+](=O)[O-])cc2)CN1c1ccc2c(c1)OCCO2 (stereo not drawn)	2	3	1	-7	·	·
Cc1ccc(/C(N)=N/OC(=O)c2ccc(Cl)cc2Cl)cc1	-4	6	0	13*	-1	-1
NC(=O)c1ccc(NC(=O)COC(=O)CCC2CCCCC2)cc1	-1	14*	2	-6	-5	-3
S=C(NCCN1CCCCC1)Nc1ccc(Br)cc1	0	6	3	1	·	·
O=C(Nc1nc(C2C3CC4CC(C3)CC2C4)cs1)c1cc2cc([N+](=O)[O-])ccc2oc1=O (stereo not drawn)	0	14*	4	8	6	-1
Cc1nc2ccccc2nc1OCc1ccccc1	-1	1	0	4	·	·
COc1ccc(CC(N)c2csc(Nc3ccccn3)n2)cc1 (stereo not drawn)	5	15*	·	9	0	2
O=[N+]([O-])c1ccc(NN=Cc2cccnc2)nc1	·	·	4	·	·	·
O=C(Nc1ccc(C(O)c2ccccc2)cc1)[C@@H]1O[C@H](CO)[C@H](O)[C@H](O)[C@H]1O (stereo partly drawn)	-5	14*	·	8	-7	-2
